# This is a sample that favours compounds with a hit; in the whole collection about 1.4% have one here.
# PLCb3 inh: blocks human PLC-beta3 enzyme activity | Q01970 | Purified PLC-beta3, fluorogenic substrate, fluorescence | inhibition, % at 12.2 µM | 370,000 compounds, 0.18% hits | AID 720704; in the data active = inhibition above about 11%
# FID counter: fluorescent intercalator displacement, NS3 helicase counter-screen; DNA fluorescent intercalator displacement, fluorescence; inhibition, % at 7.9 µM; 290,000 compounds, 0.17% hits; in the data active = inhibition above about 37%;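 note: higher means more ethidium bromide displaced from hairpin DNA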
# PLC-gamma1 inh: inhibitors of human phospholipase C gamma1; P19174; purified PLC-gamma1, fluorogenic substrate, fluorescence; inhibition, % at 12.2 µM; 370,000 compounds, 0.84% hits; in the data active = inhibition above about 9.5%
# DDE Tn7 FP inh: inhibitors of Tn7 peptide binding to human fibrin DD(E). AID 720508. 370,000 compounds, 0.13% hits. P02675. FP displacement of FITC-Tn7 peptide from fibrin DD(E); 0% = median of compound wells per plate. inhibition, % at 8.3 µM;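 active = inhibition above the mean of compounds falling within the control limits plus 3 SD of them, cut at about 14% in these data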
# Target sequence (P02675 whole entry, looked up): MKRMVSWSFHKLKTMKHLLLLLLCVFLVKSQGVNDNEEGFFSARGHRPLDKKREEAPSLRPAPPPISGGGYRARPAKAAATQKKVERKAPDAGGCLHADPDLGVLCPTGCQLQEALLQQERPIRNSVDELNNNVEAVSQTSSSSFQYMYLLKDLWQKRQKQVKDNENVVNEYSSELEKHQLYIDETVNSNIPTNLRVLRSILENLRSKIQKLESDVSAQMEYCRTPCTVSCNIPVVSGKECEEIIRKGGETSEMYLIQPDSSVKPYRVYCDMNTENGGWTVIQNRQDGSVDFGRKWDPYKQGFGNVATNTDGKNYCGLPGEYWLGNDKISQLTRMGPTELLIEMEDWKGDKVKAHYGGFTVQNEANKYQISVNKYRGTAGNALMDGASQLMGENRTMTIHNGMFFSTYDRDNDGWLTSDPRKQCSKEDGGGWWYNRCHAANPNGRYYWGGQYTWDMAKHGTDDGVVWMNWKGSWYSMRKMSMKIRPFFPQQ
#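 Assay system: human fibrin DD(E). Input: DD(E) 2 µM final. Medium: Tris buffer with calcium and detergent, pH 7.8. Compound dosing: single point at 8.3 µM. Timing: 10 min plus 3 h, room temperature. Technique: fluorescence polarization of the labelled Tn7 tracer. Read-out: percent inhibition. Replicates: singlicate testing.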
# DDE Tn6 FP inh: inhibitors of Tn6 peptide binding to human fibrin DD(E); 370,000 compounds, 0.21% hits; Fibrin DD(E) TRITC-Tn6 fluorescence polarization displacement; P02675; AID 720509; inhibition, % at 8.3 µM;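 active = inhibition above a per-campaign cutoff: mean of compounds within control limits plus 3 SD, cut at about 15% in these data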
# Numbers stand for hits; . = inactive; / = not tested or not shown.
SMILES,PLCb3 inh,FID counter,PLC-gamma1 inh,DDE Tn7 FP inh,DDE Tn6 FP inh
CCN(CC)C(=O)C1CCN(S(=O)(=O)c2c(C)noc2/C=C/c2cccc(C)c2)CC1,.,.,.,.,.
O=C(CN1CCN(c2ccc(F)cc2)CC1)Nc1ccccc1Br,.,.,17,.,.
CCC(C)c1ccc(C2C3=C(Nc4nc(N)[nH]c(=O)c42)c2ccccc2C3=O)cc1 (configuration not stated),.,96,.,.,.
COc1ccc(OC)c(CN2CCN(C(=O)c3cc4ccccc4cc3O)CC2)c1,.,.,.,.,.
Cc1ccc(S(=O)(=O)/N=C2/NC(=O)/C(=C\c3cc(Br)cc(Br)c3O)S2)cc1,/,44,/,/,/
COc1ccc(S(=O)(=O)N2CCCC(C(=O)Nc3ccc(OC)c(OC)c3)C2)cc1 (configuration not stated),.,.,.,.,.
O=C1c2cccc(OCc3ccc(F)cc3)c2CCN1Cc1ccc(F)cc1,.,.,11,.,.
COc1ccc2sc(N(CCCN(C)C)C(=O)c3nc4ccccc4s3)nc2c1,.,.,.,.,.
O=C(NC1CCCCCC1)C(Cc1ccccc1)n1cccc1 (configuration not stated),.,.,.,.,.
Cc1ccc(NC(=O)Cn2cc([N+](=O)[O-])nc2C)cc1C,.,.,.,.,.
COc1cc(CNC(=O)CCCC(=O)c2ccccc2)cc(OC)c1OC,.,.,9.9,.,.
COc1ccc(C(=O)N2CCCC2)cc1S(=O)(=O)N1CCC(C)CC1,11,.,.,.,.
O=C(COC(=O)C1CCN(S(=O)(=O)c2c(Cl)cccc2Cl)CC1)NCc1ccco1,.,/,.,.,.
C=C1C(=O)[C@]23C[C@H]1CCC2[C@@]1(C)C(C[C@@H]3O)[C@](C)(C(=O)OC)CC[C@@H]1O (some centres not stated),.,/,.,.,.
COc1ccc(C(CNC(=O)c2ccc(C)c(S(=O)(=O)N3CCOCC3)c2)N2CCCC2)cc1 (configuration not stated),.,/,10,.,.
c1ccc(CSc2ccc(-c3ccc4c(c3)OCO4)nn2)cc1,.,.,.,.,.
CCOC(=O)Cn1nnc(-c2ccc([N+](=O)[O-])cc2)n1,.,.,9.6,.,.
CC(=O)c1cn(CC(=O)NCc2ccc3c(c2)OCO3)c2ccccc12,.,.,.,.,.
O=C(Nc1ccc2c(c1)OCCO2)C(CCc1ccccc1)N1CCN(C/C=C/c2ccccc2)CC1 (configuration not stated),.,/,.,.,.
O=c1c([N+](=O)[O-])cccn1Cc1ccccc1Cl,.,.,.,.,.
CC12CN3CC(C)(CN(C1)C3c1ccc3c(c1)OCO3)C2 (configuration not stated),.,.,.,.,.
O=C(c1ccccc1)N1CCN(C(=O)c2ccccc2)C1c1ccccc1,.,.,.,.,.
CCn1cc(Br)c(C(=O)Nc2nccs2)n1,.,.,.,.,.
CCCCCc1ccc(OCCOCCn2c[n+](C)c3ccccc32)c(CCCCC)c1,/,37,/,/,/
CCCCCc1ccc(OCCC[n+]2ccccc2)c(CCCCC)c1,.,45,.,.,.
SMILES,PLCb3 inh,FID counter,PLC-gamma1 inh,DDE Tn7 FP inh,DDE Tn6 FP inh
CN(C)CCNc1c2c(nc3ccccc13)CCC2,.,45,.,.,.
CC(O)CNC(=O)C1CCN(Cc2ccc(OCc3ccccc3)cc2)CC1 (configuration not stated),.,.,.,.,.
Cc1noc(C)c1COc1ccc(C(=O)OCc2nnc(-c3ccc(Cl)cc3)o2)cc1,.,.,12,.,.
CCN(CC)S(=O)(=O)c1cccc(-c2nnc(SC(C)C(N)=O)n2CCc2ccccc2)c1 (configuration not stated),.,.,.,.,.
COc1ccc2cc1Oc1ccc(cc1)CC1c3c(cc(OC)c4c3Oc3cc5c(cc3O4)CCNC5C2)CCN1C (configuration not stated),/,81,/,/,/
Cc1ccc(C(=O)N/N=C\c2cc3c(cc2Br)OCO3)s1,.,.,.,.,.
N=c1c2c(-c3ccccc3)c(-c3ccccc3)n(Cc3ccccc3)c2ncn1CCO,.,37,.,.,.
CN(CCCCCCN(C)Cc1ccccc1O)Cc1ccccc1O,.,.,.,.,.
CC(NC(=O)COC(=O)c1ccc2c(c1)S(=O)(=O)N=C1CCCCCN12)C12CC3CC(CC(C3)C1)C2 (configuration not stated),.,.,.,.,.
c1ccc(N2CCN(c3nc(NCc4ccco4)c4ccccc4n3)CC2)cc1,.,40,.,.,.
CC(C)CN(C(=O)CCNC(=O)c1ccc([N+](=O)[O-])cc1)C1CCS(=O)(=O)C1 (configuration not stated),11,/,.,.,.
CN(C)S(=O)(=O)c1cccc(-c2nnc(SCCNCCO)n2-c2ccc(F)cc2)c1,14,.,14,.,.
